Results: ChEMBL document CHEMBL2384906, “Biological activity, design, synthesis and structure activity relationship of some novel derivatives of curcumin containing sulfonamides” (Eur J Med Chem, 2013)
Values after ≈ are worked out from the molar mass of the structure shown. Active and inactive are the calls of the source. The rule behind the calls is not given here.

Tests used:
Mus musculus [1] = test: Antiinflammatory activity in mouse assessed as inhibition of carrageenan-induced increase in paw volume at 100 mg/kg, ip administered 1 hr prior to carrageenan challenge measured after 3 hrs relative to control; format: functional; settings: route intraperitoneal
Summary of the method: (§1)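 Mice were fasted 2 h and placed in groups of five. Controls received saline i.p. Phenylbutazone was given at 100 mg/kg i.p., curcumin at 200 mg/kg i.p., and derivatives at 200 mg/kg. After 1 h, 0.1 mL of 1% carrageenan in saline was injected subplantar into the right hind paw. Paw volume was followed by plethysmometer for 3 h, and % inhibition was calculated as (Vc − Vt)/Vc × 100.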

Pseudomonas aeruginosa [2] = test: Antimicrobial activity against Pseudomonas aeruginosa ATCC 15499 assessed as diameter of inhibition zone at 80 uM after 24 hrs by Kirby -Baur disc diffusion method; format: functional; settings: ATCC 15499, 24 h, read-out: DIZ
Summary of the method: (§2)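 Kirby-Bauer disc diffusion was used. Acetone stocks (160 µM) were serially doubled down to 80, 40 and 20 µM. 4 µL of each went onto 5 mm sterile paper discs, which were dried 30 min at 50 °C. Inoculum was 1.5 × 10⁸ CFU/mL diluted to 3 × 10² CFU/mL, and 50 µL was spread on Mueller-Hinton agar. After 24 h at 37 °C the inhibition-zone diameter was measured. Ciprofloxacin served as positive control.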

Curvularia lunata [3] = test: Antifungal activity against Curvularia lunata MTCC 581 assessed as zone of inhibition at 80 uM after 48 hrs by disc diffusion method; format: functional; settings: MTCC 581, 48 h, read-out: IZ
Summary of the method: (§3)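 Spores from 4-day potato dextrose agar cultures, suspended in sterile water at 1.5 × 10⁵ CFU/mL. 0.2 mL was spread on potato dextrose agar. 5 mm filter-paper discs soaked with test compound were laid on the lawn. Incubation was 48 h at 28 °C, then the inhibition zone was measured in mm. Fluconazole was the positive control and acetone the negative control.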

Aspergillus flavus [4] = test: Antifungal activity against Aspergillus flavus MTCC 1021 after 48 hrs; format: functional; settings: MTCC 1021, 48 h
Trichoderma viride [5] = test: Antifungal activity against Trichoderma viride MTCC 1107 assessed as zone of inhibition at 20 uM after 48 hrs by disc diffusion method; format: functional; settings: MTCC 1107, 48 h, read-out: IZ; summary of the method: as §3
Escherichia coli [6] = test: Antimicrobial activity against Escherichia coli ATCC 35218 assessed as diameter of inhibition zone at 40 uM after 24 hrs by Kirby -Baur disc diffusion method; format: functional; settings: ATCC 35218, 24 h, read-out: DIZ; summary of the method: as §2
Trichoderma viride [7] = test: Antifungal activity against Trichoderma viride MTCC 1107 assessed as zone of inhibition at 40 uM after 48 hrs by disc diffusion method; format: functional; settings: MTCC 1107, 48 h, read-out: IZ; summary of the method: as §3
Staphylococcus aureus [8] = test: Antimicrobial activity against Staphylococcus aureus ATCC 11632 assessed as diameter of inhibition zone at 40 uM after 24 hrs by Kirby -Baur disc diffusion method; format: functional; settings: ATCC 11632, 24 h, read-out: DIZ; summary of the method: as §2
Curvularia lunata [9] = test: Antifungal activity against Curvularia lunata MTCC 581 after 48 hrs; format: functional; settings: MTCC 581, 48 h
Pseudomonas aeruginosa [10] = test: Antimicrobial activity against Pseudomonas aeruginosa ATCC 15499 assessed as diameter of inhibition zone at 40 uM after 24 hrs by Kirby -Baur disc diffusion method; format: functional; settings: ATCC 15499, 24 h, read-out: DIZ; summary of the method: as §2
Staphylococcus aureus [11] = test: Antimicrobial activity against Staphylococcus aureus ATCC 11632 assessed as diameter of inhibition zone at 20 uM after 24 hrs by Kirby -Baur disc diffusion method; format: functional; settings: ATCC 11632, 24 h, read-out: DIZ; summary of the method: as §2
Salmonella typhi [12] = test: Antimicrobial activity against Salmonella typhi ATCC 23564 assessed as diameter of inhibition zone at 20 uM after 24 hrs by Kirby -Baur disc diffusion method; format: functional, Salmonella enterica subsp. enterica serovar Typhi; settings: Salmonella enterica, ATCC 23564, 24 h; read-out: DIZ
Bacillus cereus [13] = test: Antimicrobial activity against Bacillus cereus MTCC 7350 assessed as diameter of inhibition zone at 80 uM after 24 hrs by Kirby -Baur disc diffusion method; format: functional; settings: MTCC 7350, 24 h, read-out: DIZ; summary of the method: as §2
Aspergillus flavus [14] = test: Antifungal activity against Aspergillus flavus MTCC 1021 assessed as zone of inhibition at 40 uM after 48 hrs by disc diffusion method; format: functional; settings: MTCC 1021, 48 h, read-out: IZ; summary of the method: as §3
Salmonella typhi [15] = test: Antimicrobial activity against Salmonella typhi ATCC 23564 assessed as diameter of inhibition zone at 80 uM after 24 hrs by Kirby -Baur disc diffusion method; format: functional, Salmonella enterica subsp. enterica serovar Typhi; settings: Salmonella enterica, ATCC 23564, 24 h; read-out: DIZ
HeLa = test: Cytotoxicity against human HeLa cells after 24 hrs by MTT assay; format: functional, cell-based
Summary of the method: (§4)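 The MTT assay seeded 5 × 10⁴ cells per well and grew them 24 h in RPMI 1640 with compound at 2.5–200 µM. Medium without cells was the blank and adriamycin the positive control. MTT was added for 4 h at 37 °C, formazan was solubilised, and absorbance was read at 570 nm. IC50 is the concentration that cuts viability 50% against untreated cells.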

HCT-116 = test: Cytotoxicity against human HCT116 cells after 24 hrs by MTT assay; format: functional, cell-based; summary of the method: as §4
Pseudomonas aeruginosa [16] = test: Antimicrobial activity against Pseudomonas aeruginosa ATCC 15499 after 24 hrs by broth micro serial dilution method; format: functional; settings: ATCC 15499, 24 h
Summary of the method: (§5)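 This was broth microdilution in autoclaved Mueller-Hinton broth. 150 µL of compound per well was serially diluted […], and 50 µL of test organism was added. Plates were incubated 24 h at 37 °C and optical density was read.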

Trichoderma viride [17] = test: Antifungal activity against Trichoderma viride MTCC 1107 after 48 hrs; format: functional; settings: MTCC 1107, 48 h
Aspergillus niger [18] = test: Antifungal activity against Aspergillus niger MTCC 1108 assessed as zone of inhibition at 40 uM after 48 hrs by disc diffusion method; format: functional; settings: MTCC 1108, 48 h, read-out: IZ; summary of the method: as §3
Aspergillus niger [19] = test: Antifungal activity against Aspergillus niger MTCC 1108 assessed as zone of inhibition at 20 uM after 48 hrs by disc diffusion method; format: functional; settings: MTCC 1108, 48 h, read-out: IZ; summary of the method: as §3
Curvularia lunata [20] = test: Antifungal activity against Curvularia lunata MTCC 581 assessed as zone of inhibition at 20 uM after 48 hrs by disc diffusion method; format: functional; settings: MTCC 581, 48 h, read-out: IZ; summary of the method: as §3
QG-56 = test: Cytotoxicity against human QG56 cells after 24 hrs by MTT assay; format: functional, cell-based; summary of the method: as §4
Bacillus cereus [21] = test: Antimicrobial activity against Bacillus cereus MTCC 7350 assessed as diameter of inhibition zone at 40 uM after 24 hrs by Kirby -Baur disc diffusion method; format: functional; settings: MTCC 7350, 24 h, read-out: DIZ; summary of the method: as §2
Mus musculus [22] = test: Antiinflammatory activity in mouse assessed as inhibition of carrageenan-induced increase in paw volume at 200 mg/kg administered 1 hr prior to carrageenan challenge measured after 3 hrs relative to control; format: functional; summary of the method: as §1
HepG2 = test: Cytotoxicity against human HepG2 cells after 24 hrs by MTT assay; format: functional, cell-based; summary of the method: as §4
Pseudomonas aeruginosa [23] = test: Antimicrobial activity against Pseudomonas aeruginosa ATCC 15499 assessed as diameter of inhibition zone at 20 uM after 24 hrs by Kirby -Baur disc diffusion method; format: functional; settings: ATCC 15499, 24 h, read-out: DIZ; summary of the method: as §2
Staphylococcus aureus [24] = test: Antimicrobial activity against Staphylococcus aureus ATCC 11632 after 24 hrs by broth micro serial dilution method; format: functional; settings: ATCC 11632, 24 h; summary of the method: as §5
Salmonella typhi [25] = test: Antimicrobial activity against Salmonella typhi ATCC 23564 assessed as diameter of inhibition zone at 40 uM after 24 hrs by Kirby -Baur disc diffusion method; format: functional, Salmonella enterica subsp. enterica serovar Typhi; settings: Salmonella enterica, ATCC 23564, 24 h; read-out: DIZ
Aspergillus flavus [26] = test: Antifungal activity against Aspergillus flavus MTCC 1021 assessed as zone of inhibition at 80 uM after 48 hrs by disc diffusion method; format: functional; settings: MTCC 1021, 48 h, read-out: IZ; summary of the method: as §3
Aspergillus niger [27] = test: Antifungal activity against Aspergillus niger MTCC 1108 assessed as zone of inhibition at 80 uM after 48 hrs by disc diffusion method; format: functional; settings: MTCC 1108, 48 h, read-out: IZ; summary of the method: as §3
Curvularia lunata [28] = test: Antifungal activity against Curvularia lunata MTCC 581 assessed as zone of inhibition at 40 uM after 48 hrs by disc diffusion method; format: functional; settings: MTCC 581, 48 h, read-out: IZ; summary of the method: as §3
Aspergillus niger [29] = test: Antifungal activity against Aspergillus niger MTCC 1108 after 48 hrs; format: functional; settings: MTCC 1108, 48 h
Escherichia coli [30] = test: Antimicrobial activity against Escherichia coli ATCC 35218 after 24 hrs by broth micro serial dilution method; format: functional; settings: ATCC 35218, 24 h; summary of the method: as §5
Bacillus cereus [31] = test: Antimicrobial activity against Bacillus cereus MTCC 7350 assessed as diameter of inhibition zone at 20 uM after 24 hrs by Kirby -Baur disc diffusion method; format: functional; summary of the method: as §2
Escherichia coli [32] = test: Antimicrobial activity against Escherichia coli ATCC 35218 assessed as diameter of inhibition zone at 20 uM after 24 hrs by Kirby -Baur disc diffusion method; format: functional; settings: ATCC 35218, 24 h, read-out: DIZ; summary of the method: as §2
Salmonella typhi [33] = test: Antimicrobial activity against Salmonella typhi ATCC 23564 after 24 hrs by broth micro serial dilution method; format: functional, Salmonella enterica subsp. enterica serovar Typhi; settings: Salmonella enterica, ATCC 23564, 24 h
Aspergillus flavus [34] = test: Antifungal activity against Aspergillus flavus MTCC 1021 assessed as zone of inhibition at 20 uM after 48 hrs by disc diffusion method; format: functional; summary of the method: as §3
Escherichia coli [35] = test: Antimicrobial activity against Escherichia coli ATCC 35218 assessed as diameter of inhibition zone at 80 uM after 24 hrs by Kirby -Baur disc diffusion method; format: functional; settings: ATCC 35218, 24 h, read-out: DIZ; summary of the method: as §2
Trichoderma viride [36] = test: Antifungal activity against Trichoderma viride MTCC 1107 assessed as zone of inhibition at 80 uM after 48 hrs by disc diffusion method; format: functional; settings: MTCC 1107, 48 h, read-out: IZ; summary of the method: as §3
Bacillus cereus [37] = test: Antimicrobial activity against Bacillus cereus MTCC 7350 after 24 hrs by broth micro serial dilution method; format: functional; settings: MTCC 7350, 24 h; summary of the method: as §5
Staphylococcus aureus [38] = test: Antimicrobial activity against Staphylococcus aureus ATCC 11632 assessed as diameter of inhibition zone at 80 uM after 24 hrs by Kirby -Baur disc diffusion method; format: functional; settings: ATCC 11632, 24 h, read-out: DIZ; summary of the method: as §2

CCCCC1C(=O)N(c2ccccc2)N(c2ccccc2)C1=O [PHENYLBUTAZONE]
inhibition in vivo at 100 mg/kg (Mus musculus [1]): 70.9%

COc1cc(/C=C/C(O)=C/C(/C=C/c2ccc(O)c(OC)c2)=N/c2ccc(S(=O)(=O)Nc3nc(C)cc(C)n3)cc2)ccc1O
zone of inhibition at 80 µM (Pseudomonas aeruginosa [2]): 19 mm
zone of inhibition at 80 µM (Curvularia lunata [3]): 19 mm
MIC (Aspergillus flavus [4]): > 80 µM
zone of inhibition at 20 µM (Trichoderma viride [5]): 18 mm
zone of inhibition at 40 µM (Escherichia coli [6]): 21 mm
zone of inhibition at 40 µM (Trichoderma viride [7]): 19 mm
zone of inhibition at 40 µM (Staphylococcus aureus [8]): 18 mm
MIC (Curvularia lunata [9]): 20 µM (≈ 12.6 µg/mL)
zone of inhibition at 40 µM (Pseudomonas aeruginosa [10]): 16 mm
zone of inhibition at 20 µM (Staphylococcus aureus [11]): 16 mm
zone of inhibition at 20 µM (Salmonella typhi [12]): 10 mm
zone of inhibition at 80 µM (Bacillus cereus [13]): 12 mm
zone of inhibition at 40 µM (Aspergillus flavus [14]): 9 mm
zone of inhibition at 80 µM (Salmonella typhi [15]): 17 mm
IC50 (HeLa): 25 µM
IC50 (HCT-116): 25 µM
MIC (Pseudomonas aeruginosa [16]): 20 µM (≈ 12.6 µg/mL)
MIC (Trichoderma viride [17]): 20 µM (≈ 12.6 µg/mL)
zone of inhibition at 40 µM (Aspergillus niger [18]): 14 mm
zone of inhibition at 20 µM (Aspergillus niger [19]): 12 mm
zone of inhibition at 20 µM (Curvularia lunata [20]): 12 mm
IC50 (QG-56): 50 µM
zone of inhibition at 40 µM (Bacillus cereus [21]): 9 mm
inhibition in vivo at 200 mg/kg (Mus musculus [22]): 38.7%
IC50 (HepG2): 25 µM
zone of inhibition at 20 µM (Pseudomonas aeruginosa [23]): 10 mm
MIC (Staphylococcus aureus [24]): 20 µM (≈ 12.6 µg/mL)
zone of inhibition at 40 µM (Salmonella typhi [25]): 14 mm
zone of inhibition at 80 µM (Aspergillus flavus [26]): 11 mm
zone of inhibition at 80 µM (Aspergillus niger [27]): 16 mm
zone of inhibition at 40 µM (Curvularia lunata [28]): 16 mm
MIC (Aspergillus niger [29]): 20 µM (≈ 12.6 µg/mL)
MIC (Escherichia coli [30]): 20 µM (≈ 12.6 µg/mL)
diameter of the inhibition zone (DIZ) (Bacillus cereus [31]): inactive
zone of inhibition at 20 µM (Escherichia coli [32]): 21 mm
MIC (Salmonella typhi [33]): 20 µM (≈ 12.6 µg/mL)
inhibition zone (IZ) (Aspergillus flavus [34]): inactive
zone of inhibition at 80 µM (Escherichia coli [35]): 23 mm
zone of inhibition at 80 µM (Trichoderma viride [36]): 22 mm
MIC (Bacillus cereus [37]): 20 µM (≈ 12.6 µg/mL)
zone of inhibition at 80 µM (Staphylococcus aureus [38]): 22 mm
